Reference: ChEMBL document CHEMBL1127367, “Antiproliferative properties of polyamine analogues: a structure-activity study” (J Med Chem, 1994)

Columns and labels:
L1210 [1] = experiment: Compound was evaluated for its impact on spermidine levels after 48 hr at concentration 30 uM; type: functional, Mus musculus
Method in brief: (§1)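 L1210 suspension cultures were grown in RPMI-1640 with 10% NuSerum, 2% HEPES-MOPS and 1 mM aminoguanidine (37 °C, 5% CO2). Log-phase cells were treated for 48 h, then washed twice in cold RPMI-1640 and pelleted. Pellets were extracted with 0.6 N perchloric acid, and supernatants were held at −20 °C until HPLC. Polyamine levels are given as % of untreated controls.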

L1210 [2] = experiment: Compound was evaluated for its impact on putrescine (Put) levels after 48 hr at concentration 30 uM; type: functional, Mus musculus; method in brief: as §1
L1210 [3] = experiment: Inhibition of radiolabeled spermidine uptake into L1210 cells in vitro.; type: functional, cell-based, Mus musculus
L1210 [4] = experiment: In vitro inhibition of L1210 growth after 48 hours.; type: functional, cell-based; details: Mus musculus, L1210, 48 h
Method in brief: (§2)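 Log-phase L1210 cultures (0.5–1.0 × 10^5 cells/mL) treated with analogue diluted in sterile water and filter-sterilized. After 48 h, cells were reseeded and grown a further 48 h for the 96 h point. Cells counted by Coulter counter. % growth = (treated − inoculum)/(untreated − inoculum) × 100.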

L1210 [5] = experiment: Compound level in L1210 cells after 48 hours of incubation at initial concentration of 150 uM is expressed as nmol/10e6 cells; type: functional, Mus musculus
Method in brief: (§3)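 Murine L1210 leukemia cells were kept in logarithmic growth as a suspension in RPMI-1640 with 10% NuSerum, 2% HEPES-MOPS buffer and 1 mM aminoguanidine, at 37 °C under 5% CO2. Log-phase cells were exposed to the analogue for 48 h. Intracellular analogue content is reported per 10^6 cells.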

L1210 [6] = experiment: In vitro inhibition of L1210 growth after 96 hours.; type: functional, cell-based; details: Mus musculus, L1210, 96 h; method in brief: as §2
[7] = target: T1, S-adenosylmethionine decarboxylase proenzyme 1 (Mus musculus) (UniProt P0DMN7); experiment: Inhibition of S-Adenosyl-methionine decarboxylase (AdoMetDC) activity; type: functional; set-up: concentration or dose not given beside the values
T1 sequence (whole entry): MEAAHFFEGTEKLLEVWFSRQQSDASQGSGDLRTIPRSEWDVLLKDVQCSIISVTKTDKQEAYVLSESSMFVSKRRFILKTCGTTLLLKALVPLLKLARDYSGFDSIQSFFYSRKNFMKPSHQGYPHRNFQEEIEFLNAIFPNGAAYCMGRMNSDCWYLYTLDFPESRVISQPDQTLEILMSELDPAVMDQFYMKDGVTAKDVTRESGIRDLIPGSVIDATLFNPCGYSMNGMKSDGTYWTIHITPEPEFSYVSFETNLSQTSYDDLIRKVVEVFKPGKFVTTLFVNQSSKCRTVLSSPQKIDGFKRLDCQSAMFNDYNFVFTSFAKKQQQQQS

L1210 [8] = experiment: Compound was evaluated for its impact on spermidine levels after 48 hr at concentration 150 uM; type: functional, Mus musculus; method in brief: as §1
L1210 [9] = experiment: Compound was evaluated for its impact on spermine levels after 48 hr at concentration 150 uM; type: functional, Mus musculus
Method in brief: (§4)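 Murine L1210 leukemia cells in log-phase suspension (RPMI-1640, 10% NuSerum, 2% HEPES-MOPS, 1 mM aminoguanidine, 37 °C, 5% CO2) exposed to analogue for 48 h. Cells washed twice in cold RPMI-1640, extracted with 0.6 N perchloric acid, and polyamines quantified by HPLC. Spermine is reported as % of untreated control.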

L1210 [10] = experiment: Compound was evaluated for its impact on spermine levels after 48 hr at concentration 30 uM; type: functional, Mus musculus; method in brief: as §4
[11] = target: Spermidine/spermine N(1)-acetyltransferase (SAT) (Mus musculus) (UniProt Q6P8J2+P48026); experiment: […] spermidine/spermine N1-Acetyltransferase (SSAT) activity; type: functional; set-up: concentration or dose not given beside the values
L1210 [12] = experiment: Compound was evaluated for its impact on putrescine (Put) levels after 48 hr at concentration 150 uM; type: functional, Mus musculus; method in brief: as §1
[13] = target: T2, Ornithine decarboxylase (Mus musculus) (UniProt P00860); experiment: Inhibition of ornithine decarboxylase (ODC) activity; type: functional; set-up: concentration or dose not given beside the values
T2 sequence (whole entry): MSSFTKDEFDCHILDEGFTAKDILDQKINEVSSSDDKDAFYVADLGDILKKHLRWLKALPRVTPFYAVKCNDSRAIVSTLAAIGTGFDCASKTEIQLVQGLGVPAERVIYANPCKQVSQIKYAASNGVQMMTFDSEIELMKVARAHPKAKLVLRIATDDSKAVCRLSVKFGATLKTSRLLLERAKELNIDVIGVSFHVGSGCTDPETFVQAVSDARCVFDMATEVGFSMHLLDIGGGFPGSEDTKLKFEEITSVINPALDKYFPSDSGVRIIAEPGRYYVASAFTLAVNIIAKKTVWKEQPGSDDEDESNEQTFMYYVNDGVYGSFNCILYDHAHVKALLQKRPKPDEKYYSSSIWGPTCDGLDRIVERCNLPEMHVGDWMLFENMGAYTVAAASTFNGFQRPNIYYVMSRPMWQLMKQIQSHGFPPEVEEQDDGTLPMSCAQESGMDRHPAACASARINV

L1210 [14] = experiment: Compound level in L1210 cells after 48 hours of incubation at initial concentration of 30 uM is expressed as nmol/10e6 cells; type: functional, Mus musculus; method in brief: as §3
L1210 [15] = experiment: Compound level in L1210 cells after 48 hours of incubation at initial concentration of 3 uM is expressed as nmol/10e6 cells; type: functional, Mus musculus; method in brief: as §3
L1210 [16] = experiment: Compound was evaluated for its impact on spermine levels after 48 hr at concentration 3 uM; type: functional, Mus musculus; method in brief: as §4
L1210 [17] = experiment: Compound was evaluated for its impact on spermidine levels after 48 hr at concentration 15 uM; type: functional, Mus musculus; method in brief: as §1
L1210 [18] = experiment: Compound was evaluated for its impact on spermidine levels after 48 hr at concentration 3 uM; type: functional, Mus musculus; method in brief: as §1
L1210 [19] = experiment: Compound level in L1210 cells after 48 hours of incubation at initial concentration of 15 uM is expressed as nmol/10e6 cells; type: functional, Mus musculus; method in brief: as §3
L1210 [20] = experiment: Compound was evaluated for its impact on putrescine (Put) levels after 48 hr at concentration 3 uM; type: functional, Mus musculus; method in brief: as §1
L1210 [21] = experiment: Compound was evaluated for its impact on putrescine (Put) levels after 48 hr at concentration 15 uM; type: functional, Mus musculus; method in brief: as §1
L1210 [22] = experiment: Compound was evaluated for its impact on spermine levels after 48 hr at concentration 15 uM; type: functional, Mus musculus; method in brief: as §4
L1210 [23] = experiment: Compound was evaluated for its impact on putrescine (Put) levels after 48 hr at concentration 100 uM; type: functional, Mus musculus
L1210 [24] = experiment: Compound was evaluated for its impact on spermine levels after 48 hr at concentration 100 uM; type: functional, Mus musculus
L1210 [25] = experiment: Compound was evaluated for its impact on spermidine levels after 48 hr at concentration 500 uM; type: functional, Mus musculus
L1210 [26] = experiment: Compound level in L1210 cells after 48 hours of incubation at initial concentration of 500 uM is expressed as nmol/10e6 cells; type: functional, Mus musculus; set-up: unit: nmol/10^6 cells
L1210 [27] = experiment: Compound was evaluated for its impact on spermine levels after 48 hr at concentration 500 uM; type: functional, Mus musculus
L1210 [28] = experiment: Compound level in L1210 cells after 48 hours of incubation at initial concentration of 100 uM is expressed as nmol/10e6 cells; type: functional, Mus musculus; set-up: unit: nmol/10^6 cells
L1210 [29] = experiment: Compound was evaluated for its impact on spermidine levels after 48 hr at concentration 100 uM; type: functional, Mus musculus
L1210 [30] = experiment: Compound was evaluated for its impact on putrescine (Put) levels after 48 hr at concentration 500 uM; type: functional, Mus musculus
L1210 [31] = experiment: Compound was evaluated for its impact on spermine […] levels after 48 hr at concentration 500 uM; type: functional, Mus musculus; method in brief: as §1
L1210 [32] = experiment: Compound was evaluated for its impact on spermine levels after 48 hr at concentration 5 uM; type: functional, Mus musculus; method in brief: as §4
L1210 [33] = experiment: Compound was evaluated for its impact on spermidine levels after 48 hr at concentration 1 uM; type: functional, Mus musculus; method in brief: as §1
[34] = target: T2, Ornithine decarboxylase (Mus musculus); experiment: Effect of compound on ornithine decarboxylase (ODC) activity expressed as percent of untreated control for ODC (1 uM at 4 h(or 48h))
Method in brief: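 L1210 cells exposed to 1 μM analogue for 4 h, or for 48 h in some cases. ODC activity measured as 14CO2 released from [14C]carboxyl-labeled L-ornithine and expressed as % of untreated control.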

L1210 [35] = experiment: Compound was evaluated for its impact on putrescine (Put) levels after 48 hr at concentration 1 uM; type: functional, Mus musculus; method in brief: as §1
L1210 [36] = experiment: Compound level in L1210 cells after 48 hours of incubation at initial concentration of 1 uM is expressed as nmol/10e6 cells; type: functional, Mus musculus; method in brief: as §3
L1210 [37] = experiment: Compound level in L1210 cells after 48 hours of incubation at initial concentration of 5 uM is expressed as nmol/10e6 cells; type: functional, Mus musculus; method in brief: as §3
L1210 [38] = experiment: Compound was evaluated for its impact on spermine levels after 48 hr at concentration 1 uM; type: functional, Mus musculus; method in brief: as §4
L1210 [39] = experiment: Compound was evaluated for its impact on spermidine levels after 48 hr at concentration 5 uM; type: functional, Mus musculus; method in brief: as §1
L1210 [40] = experiment: Compound was evaluated for its impact on putrescine (Put) levels after 48 hr at concentration 5 uM; type: functional, Mus musculus; method in brief: as §1

Chain of Spermidine/spermine N(1)-acetyltransferase (SAT) (Mus musculus) (P48026 whole entry, looked up): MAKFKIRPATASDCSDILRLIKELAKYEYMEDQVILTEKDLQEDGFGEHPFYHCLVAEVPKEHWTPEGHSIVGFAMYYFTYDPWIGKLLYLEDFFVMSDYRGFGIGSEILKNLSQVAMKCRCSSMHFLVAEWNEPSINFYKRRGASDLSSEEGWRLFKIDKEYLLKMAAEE
Chain of Spermidine/spermine N(1)-acetyltransferase (SAT) (Mus musculus) (Q6P8J2 whole entry, looked up): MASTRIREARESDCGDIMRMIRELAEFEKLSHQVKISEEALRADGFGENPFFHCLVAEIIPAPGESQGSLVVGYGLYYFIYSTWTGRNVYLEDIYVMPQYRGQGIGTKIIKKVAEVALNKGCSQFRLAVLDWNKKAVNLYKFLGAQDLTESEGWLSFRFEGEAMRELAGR

IC50 (L1210 [4]) [nM] | IC50 (L1210 [6]) [nM] | Activity [7] [%] | Activity [11] [%] | Activity [13] [%] | SMILES | Ki (L1210 [3]) [nM] | Polyamine (L1210 [23]) [%] | Polyamine (L1210 [24]) [%] | Polyamine (L1210 [25]) [%] | Activity (L1210 [26]) | Activity (L1210 [28]) | Polyamine (L1210 [29]) [%] | Polyamine (L1210 [30]) [%] | also measured
30000 | 180 | 28 | 460 | 3 | CCNCCCNCCCCNCCCNCC [BIS(ETHYL)SPERMINE] | 1600 | – | – | – | – | – | – | – | Polyamine (L1210 [1]): 0%; Polyamine (L1210 [2]): 0%; Activity (L1210 [5]): 1.13; Polyamine (L1210 [8]): 0%; Polyamine (L1210 [9]): 14%; Polyamine (L1210 [10]): 12%; Polyamine (L1210 [12]): 0%; Activity (L1210 [14]): 0.4
– | – | 72 | 500 | 52 | CCCNCCCNCCCCNCCCNCCC | 2300 | – | – | – | – | – | – | – | Activity (L1210 [15]): 1.12; Polyamine (L1210 [16]): 64%; Polyamine (L1210 [17]): 9%; Polyamine (L1210 [18]): 18%; Activity (L1210 [19]): 1.09; Polyamine (L1210 [20]): 0%; Polyamine (L1210 [21]): 0%; Polyamine (L1210 [22]): 43%
> 100000 | 2500 | 33 | 410 | 5 | CCNCCCNCCCNCCCN | 7700 | 0 | 11 | 2 | 1.72 | 1.69 | 5 | 0 | Polyamine (L1210 [27]): 11%
> 100000 | – | 40 | 300 | 3 | CNCCCNCCCCNCCCNC | 1100 | 0 | 21 | 0 | 1.24 | 1.26 | 0 | 0 | Polyamine (L1210 [31]): 24%
1000 | 180 | 28 | 120 | – | CCNCCCCNCCCNCCCCNCC | 4000 | – | – | – | – | – | – | – | Polyamine (L1210 [32]): 27%; Polyamine (L1210 [33]): 41%; Activity [34]: 5%; Polyamine (L1210 [35]): 81%; Activity (L1210 [36]): 0.76; Activity (L1210 [37]): 1.5; Polyamine (L1210 [38]): 52%; Polyamine (L1210 [39]): 0%; Polyamine (L1210 [40]): 0%
